Results published in PMC11387586 (Pharmacology Research & Perspectives, 2024).
Values joined by “and” are separate entries in the source; they are usually repeats but may differ in a detail not shown here. Equal values may be shown once.

Tests used:
[1] = oral dose, cited from earlier work
[2] = cited from earlier work
[3] = Metabolite profiling of plasma; type: in vivo, human; conditions: pooled samples 2 to 264 h
Method in brief: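 Plasma taken at 2, 4, 12, 24, 72, 120, 168 and 264 h was pooled across participants by time point, in proportion to weight (1.2–2.5 g each), then counted by LSC. LC-HRMS profiling used fraction radioactivity counts. For chiral M1a/M1b separation, a 2–264 h pool ran on a cellulose column with reverse-phase gradient, 0.6 mL/min, over 15 min. Exposure = component AUC0-t / total radioactivity AUC0-t × 100.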

[4] = Total radioactivity in plasma and whole blood; type: in vivo, human; conditions: for Total radioactivity t1/2 / Total radioactivity tmax: median (range)
Method in brief: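 About 4 mL K2EDTA blood was drawn at the PK time points. […] Counting ran at least 5 min with quench correction, in duplicate where possible. LLOQ was 9.57 ng equivalents/g for blood and 6.86 for plasma. Non-compartmental analysis; tmax and t1/2 given as median (range), others as geometric mean.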

[5] = Metabolite profiling of feces; type: in vivo, human; conditions: pooled feces
Method in brief: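 Feces from single oral 20 mg (about 100 μCi) [14C] dosing was homogenised in about 20:80 acetonitrile:water. Metabolites were profiled by LC-HRMS with radioactivity counted in collected fractions. Identification cut-off was 1% of dose; quantitation limit was 1% of run and 10 cpm peak height. % of dose = (% radioactivity in peak/100) × % of dose in sample.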

[6] = cited from earlier work; remark: listed apart in the source
[7] = Plasma pharmacokinetics of aficamten, M1a and M1b; type: in vivo, human
Method in brief: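 About 3 mL K2EDTA blood was drawn predose and at 0.25–48 h, then every 24 h. Plasma was spun at about 2000G for 10 min at 4°C and stored at −20°C. Validated LC-MS/MS: parent on C18 with 10 mM ammonium acetate/acetonitrile gradient; M1a/M1b on a chiral column with 30:70 acetonitrile:10 mM ammonium acetate. Non-compartmental analysis gave Cmax, tmax, t1/2, AUCs, CL/F and Vz/F.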

[8] = Metabolite profiling of urine; type: in vivo, human; conditions: pooled urine
Method in brief: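 Urine was pooled per participant into 0–336, 0–384 and 0–432 h pools (0.03–0.08% of each sample weight) and counted by LSC. Radiochromatograms came from LC-HRMS fractions. Chiral separation of M1a and M1b used a […] pool. Identification cut-off was 1% of dose; quantitation limit was 1% of run and 10 cpm peak height. % of dose = (% radioactivity in peak/100) × % of dose in sample.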

[9] = Urinary excretion of aficamten, M1a and M1b; type: in vivo; conditions: human, urine, oral, 20 mg, renal clearance (CLR), geometric mean
Method in brief: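 Urine was collected predose, at 0–4, 4–8, 8–12 and 12–24 h, then every 24 h until discharge. Isopropyl alcohol equal to 20% of void mass was added, pools were kept at 4°C, and aliquots were frozen at −20°C. Urinary excretion of parent and M1a/M1b (fe0-tlast) and renal clearance came from non-compartmental analysis, given as geometric means.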

[10] = Mass balance: radioactive dose recovered in urine and feces; type: in vivo, human; conditions: for Cumulative percent of radioactive dose recovered: urine
Method in brief: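 8 healthy men each got one [14C]-labelled 20 mg oral capsule (about 100 μCi) with 240 mL water after a fast of at least 10 h. Urine was collected at 0–4, 4–8, 8–12 and 12–24 h, then every 24 h; feces every 24 h, homogenised in about 20:80 acetonitrile:water. Urine was counted directly by LSC; fecal homogenate was combusted first. Samples ran in duplicate. Collection continued until discharge criteria were met.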

[11] = test system: naive rat intestinal contents; conditions: anaerobic conditions; cited from earlier work
Safety assessments = type: in vivo, human; conditions: single oral 20 mg
Method in brief: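 After one [14C] 20 mg oral dose, eight healthy men were monitored for vital signs, 12-lead ECG, clinical chemistry, haematology, urinalysis and adverse events at several time points. They stayed confined until at least Day 19 or until discharge criteria were met. A follow-up phone call came 7–9 days after discharge.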

[12] = whole blood, geometric mean (CV%)

In the case of CCc1nc(-c2ccc3c(c2)CC[C@H]3NC(=O)c2cnn(C)c2)no1 [Aficamten], the “percent of the [^14C]aficamten radioactive dose in bile” value ([1]; bile duct cannulated rats) is given as “trace level”, the “percent of the [^14C]aficamten radioactive dose in feces” value ([1]; intact rats) is given as “lack of detection” and the “radioactive dose excreted by the hepatobiliary route” value ([1]; rat) is given as “approximately 90%”. The “radioactive dose excreted in urine” value ([1]; rat) was “approximately 8%”, the “effect of food on absorption” value [2] was “did not affect the extent of aficamten absorption” and the “time to steady state concentrations” value ([2]; multiple doses) was ≤ 2 weeks. For the same molecule, the “AUC0‐t % of total radioactivity AUC0‐t” value [3] was 19.8%, the “AUC0‐t % of total radioactivity AUC0‐t” value ([3]; listed as aficamten) was “approximately 19.8%” and the “ratio of plasma analyte to plasma total radioactivity, AUC0‐inf” value ([4]; geometric mean) was 0.290. For the same molecule, the “ratio of total radioactivity in whole blood: plasma based on AUC0‐inf” value ([4]; geometric mean) was 0.566, the “Total radioactivity Cmax” value ([4]; plasma, geometric mean (CV%)) was 111 (43.2) ng/mL and the “Total radioactivity t1/2” value ([4]; plasma) was 98.2 (80.1–230) h. The Total radioactivity tmax ([4]; plasma) was 3.50 (1.00–6.00) h, the “Total radioactivity AUC0‐inf” value [4, 12] was 8660 (23.7) h.ng/mL and the “Total radioactivity AUC0‐tlast” value [4, 12] was 5710 (38.5) h.ng/mL. For the same molecule, the “Total radioactivity Cmax” value [4, 12] was 66.7 (44.9) ng/mL, the “Total radioactivity t1/2” value ([4]; whole blood) was 100 (86.2–171) h and the Total radioactivity tmax ([4]; whole blood) was 4.50 (1.00–16.0) h. The “Percent of radioactive dose in feces” value [5] was 5.07%, the “Percent of radioactive dose in feces” value ([5]; listed as aficamten) was “approximately 5.07%” and the “PK parameters in moderate hepatic impairment versus normal hepatic function” value [6] was “generally comparable”. It also gave a Tmax ([7]; human, po, 20 mg) of 2 h, a Vd/F ([7]; human, po, 20 mg) of 690 L and an AUC ([7]; human, po, 20 mg, AUC0‐inf, single oral 20 mg, geometric mean (CV%)) of 4440 ng·h/mL. The AUC ([7]; human, po, 20 mg, AUC0‐tlast, single oral 20 mg, geometric mean (CV%)) was 4120 ng·h/mL, the Cmax ([7]; human, po, 20 mg, Cmax, single oral 20 mg, geometric mean (CV%)) was 61.8 ng/mL and the half-life ([7]; human, po, 20 mg, t1/2, plasma, single oral 20 mg, median (range)) was 99.6 h. The CL/F ([7]; single oral 20 mg, geometric mean (CV%)) was 4.50 (32.1) L/h, the CL/F ([7]; single oral 20 mg, geometric mean (CV%), listed as aficamten) was 4.50 L/h and the “Percent of radioactive dose in urine” value [8] was “No unchanged aficamten was recovered”. The CL renal [9] was 0.0438 mL/min, the “fraction of dose absorbed” value ([10]; based on recovery data) was “at least 0.95” and the “mean recovery of radiolabeled material” value ([10]; urine and feces combined, by 336 h postdose) was 85.0%. For the same molecule, the “overall mean recovery of radioactivity in urine and feces” value ([10]; urine and feces combined, end of sampling period (600 h)) was 89.7%, the “Cumulative percent of radioactive dose recovered” value (shortened to “Cumulative percent”) ([10]; 0–96 h, individual subject) was 24.1% and 8.99% and 16.2% and 13.5% and 11.2% and 17.7% and 18.3% and 14.0% and the “Cumulative percent” value ([10]; 0–96 h, mean) was 15.5%. The “Cumulative percent” value ([10]; 0–120 h, individual subject) was 27.4% and 11.2% and 18.0% and 15.7% and 13.7% and 20.5% and 21.1% and 16.4%, the “Cumulative percent” value ([10]; 0–120 h, mean) was 18.0% and the “Cumulative percent” value ([10]; 0–144 h, individual subject) was 31.3% and 13.3% and 20.8% and 17.1% and 15.7% and 22.2% and 23.6% and 18.7%. For the same molecule, the “Cumulative percent” value ([10]; 0–144 h, mean) was 20.3%, the “Cumulative percent” value ([10]; 0–168 h, individual subject) was 34.3% and 14.7% and 22.3% and 18.2% and 17.5% and 24.1% and 25.7% and 20.7% and the “Cumulative percent” value ([10]; 0–168 h, mean) was 22.2%. For the same molecule, the “Cumulative percent” value ([10]; 0–192 h, individual subject) was 36.9% and 16.1% and 23.8% and 19.2% and 18.6% and 25.5% and 27.2% and 22.3%, the “Cumulative percent” value ([10]; 0–192 h, mean) was 23.7% and the “Cumulative percent” value ([10]; 0–216 h, individual subject) was 38.9% and 17.6% and 25.3% and 20.3% and 19.9% and 26.6% and 28.6% and 23.8%. The “Cumulative percent” value ([10]; 0–216 h, mean) was 25.1%, the “Cumulative percent” value ([10]; 0–240 h, individual subject) was 40.8% and 18.6% and 27.2% and 21.3% and 20.8% and 27.7% and 29.6% and 25.2% and the “Cumulative percent” value ([10]; 0–240 h, mean) was 26.4%. For the same molecule, the “Cumulative percent” value ([10]; 0–264 h, individual subject) was 42.5% and 19.7% and 28.6% and 21.9% and 21.6% and 28.5% and 30.6% and 26.2%, the “Cumulative percent” value ([10]; 0–264 h, mean) was 27.5% and the “Cumulative percent” value ([10]; 0–288 h, individual subject) was 43.8% and 20.5% and 29.9% and 22.5% and 22.0% and 29.3% and 31.2% and 27.1%. For the same molecule, the “Cumulative percent” value ([10]; 0–288 h, mean) was 28.3%, the “Cumulative percent” value ([10]; 0–312 h, individual subject) was 44.8% and 20.9% and 30.6% and 22.9% and 22.4% and 30.0% and 31.8% and 27.8% and the “Cumulative percent” value ([10]; 0–312 h, mean) was 28.9%. The “Cumulative percent” value ([10]; 0–336 h, individual subject) was 45.7% and 21.8% and 31.4% and 23.2% and 22.7%, the “Cumulative percent” value ([10]; 0–336 h, mean) was 29.5% and the “fate on incubation with rat intestinal contents” value [11] was “completely cleared”. For the same molecule, the tolerability (Safety assessments; 8 healthy male participants) was “well tolerated”, the “changes in vital signs, ECG measurements, laboratory values” (Safety assessments; 8 participants) was “no clinically significant changes in vital signs, ECG measurements, or laboratory values” and the “deaths, serious AEs, AEs leading to discontinuation” value (Safety assessments; 8 participants) was “no deaths, and serious AEs or any AEs leading to discontinuation”. The “participants with an AE (diarrhea, mild, not considered related to treatment)” value (Safety assessments; 8 participants) was 12.5%.
